Laboratory results reported in ChEMBL document CHEMBL1125175, “Synthesis and DNA-binding properties of polyamine analogues” (J Med Chem, 1991).

Tests used:
Nucleic Acid [1] = test: Ability to displace ethidium bromide from double stranded synthetic Poly (dA-dT); type: nucleic-acid assay
Summary of the method: (§1)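 Fluorescence displacement. Ethidium bromide 1.6 μM final in 2 mM HEPES, 10 μM EDTA, 9.4 mM NaCl, pH 7.0, then DNA added at 2 μM final (DNA phosphate): calf thymus DNA, poly(dA-dT)·poly(dA-dT) or poly(dG-dC)·poly(dG-dC). Excitation 546 nm, emission 598 nm. Analogue titrated in aliquots. IC50 is the concentration halving ethidium–DNA fluorescence. Trial-to-trial variability generally <5%.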

Nucleic Acid [2] = test: Ability to displace ethidium bromide from double stranded synthetic poly (dG-dC); type: nucleic-acid assay; summary of the method: as §1
HeLa [3] = test: Ability to inhibit 50% growth of HeLa cells; type: functional, cell-based; settings: Homo sapiens
Summary of the method: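 HeLa cells grown 2 days, then counted to set the baseline. Analogues added in complete medium for a further 2 days, then cells counted. Growth increase compared with untreated controls. IC50 is the concentration giving a 50% decrease in growth relative to controls.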

Calf thymus DNA = test: Ability to displace ethidium bromide from calf thymus DNA; type: nucleic-acid assay, Bos taurus; summary of the method: as §1
HeLa [4] = test: Ability to cause aggregation of purified HeLa cell DNA; type: functional; settings: Homo sapiens
Summary of the method: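 HeLa DNA labelled via 3-day culture with 4 μCi [³H]thymidine, then phenol/chloroform extracted. 1.5 μg DNA (~20000 cpm) plus analogue at various concentrations in buffer of 25 mM Tris, 4.5 mM KCl, 3 mM MgCl₂, pH 7.6. Incubated 10 min at 37 °C, then centrifuged 2.5 min and supernatant counted.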

| SMILES | IC50 (Nucleic Acid [1]) | IC50 (Nucleic Acid [2]) | IC50 (HeLa [3]) | IC50 (Calf thymus DNA) | IC50 (HeLa [4]) |
| --- | --- | --- | --- | --- | --- |
| NCCCCNCCCN [SPERMIDINE] | 110 µM | 300 µM | 100 µM | 130 µM | 1500 µM |
| c1ccc(CNCCNCCCCCCNCCNCc2ccccc2)cc1 |  |  | 75 µM | 800 µM | 2400 µM |
| NCCCNCCCCNCCCN [SPERMINE] | 2.8 µM | 6 µM | 50 µM | 4.3 µM | 70 µM |
| CCNCCCNCCCCCCCNCCCNCC | 4 µM | 20 µM | 100 µM | 11 µM | 200 µM |
| c1ccc(CNCCCCNCCCCCCCNCCCCNCc2ccccc2)cc1 | 3.2 µM | 20 µM | > 500 µM | 10 µM | 95 µM |
| NCCCNCCCC(F)(F)NCCCN |  |  |  | 140 µM | 2500 µM |
| c1ccc(NCCCNCCCCCCCNCCCNc2ccccc2)cc1 |  |  |  | 80 µM |  |
| c1ccc(CCNCCCNCCCCCCCNCCCNCCc2ccccc2)cc1 | 2.8 µM | 10.7 µM | 20 µM | 8 µM | 85 µM |
| NCCCNCC(F)(F)CCN |  |  | 150 µM | 275 µM | 3100 µM |
| CNC(C)CCNCCCCCCCNCCC(C)NC (configuration not stated) | 5 µM | 15 µM |  | 6.5 µM | 100 µM |
| c1ccc(CNCCNCCCCCCCCNCCNCc2ccccc2)cc1 | 40 µM | 100 µM | 20 µM | 130 µM | 750 µM |
| NCCCNCCCN [NORSPERMIDINE] | 140 µM | 370 µM | 100 µM | 220 µM | 3000 µM |
| NCC(O)CNCCCCCCCCNCC(O)CN (configuration not stated) | 4.3 µM | 27 µM |  | 5.2 µM | 200 µM |
| NCCCNCCCCCCCCCNCCCN | 4.5 µM | 16 µM | 30 µM | 12 µM |  |
| c1ccc(CNCCNCCCCCCCCCCNCCNCc2ccccc2)cc1 | 700 µM | 1600 µM | 2 µM | 600 µM | > 8000 µM |
| c1ccc(CNCCCNCCCCCCCNCCCNCc2ccccc2)cc1 | 4.6 µM | 31 µM | 5 µM | 6 µM | 150 µM |
| NCCCc1ccc(CCCN)cc1 |  |  | 400 µM | 400 µM | 3000 µM |
| NCCCNC(F)(F)CCCN | 1000 µM | 900 µM |  | 875 µM | 7000 µM |
| NCCCNCCCCCCCCNCCCN | 3.8 µM | 7.8 µM | 50 µM | 4.9 µM | 35 µM |
| CNCC(C)CNCCCCCCCNCC(C)CNC (configuration not stated) | 4.5 µM | 20 µM | > 500 µM | 12.8 µM |  |
| c1ccc(CNCCCNCCCCCCCCNCCCNCc2ccccc2)cc1 | 4.2 µM | 32 µM | 15 µM | 13 µM | 300 µM |
| CCCNCCCNCCCCCCCCNCCCNCCC | 3.8 µM | 25 µM | > 500 µM | 17 µM | 220 µM |
| c1ccc(CNCCCNCCCCNCCCNCc2ccccc2)cc1 | 4.9 µM | 17 µM | 10 µM | 10 µM | 40 µM |
| NCC(O)CNCCCCCCCNCC(O)CN (configuration not stated) | 4.5 µM | 23 µM |  | 4.9 µM | 110 µM |
| NCCCNCCCCCCCNCCCN | 2.6 µM | 5.4 µM | 200 µM | 3.8 µM | 37 µM |

| SMILES | IC50 (Nucleic Acid [1]) | IC50 (Nucleic Acid [2]) | IC50 (HeLa [3]) | IC50 (Calf thymus DNA) | IC50 (HeLa [4]) |
| --- | --- | --- | --- | --- | --- |
| CC(N)CCNCCCCCCCCNCCC(C)N (configuration not stated) | 4.2 µM | 12.5 µM |  | 7.5 µM |  |
| NCCCNCCCCCCCCCCNCCCN | 4.2 µM | 11 µM | 10 µM | 8 µM | 170 µM |
| NCCCNCC(F)(F)CN |  |  |  | > 10000 µM |  |
| c1ccc(CNCCCNCCCCCCCCCNCCCNCc2ccccc2)cc1 | 2.9 µM | 24.5 µM | 10 µM | 31 µM | 200 µM |
| c1ccc(CCCNCCCNCCCCCCCNCCCNCCCc2ccccc2)cc1 | 4.7 µM | 12 µM | 20 µM | 7.5 µM | 100 µM |
| NCC(=O)CNCCCCCCCCNCC(=O)CN | 10.5 µM | 18 µM |  | 8.2 µM | 400 µM |
| C/C=C(\CNC)CNCCCCCCCNC/C(=C/C)CNC | 5 µM | 34.5 µM | > 500 µM | 12 µM |  |
| CC(CCN)NCCCCCCCCNC(C)CCN (configuration not stated) | 3.6 µM | 12.6 µM | 100 µM | 7 µM | 180 µM |
| c1ccc(CNCCCNCCCCCNCCCNCc2ccccc2)cc1 | 4.5 µM | 22 µM | 80 µM | 12 µM |  |
| NCCCNCCCc1ccc(CCCNCCCN)cc1 |  |  | 160 µM | 5 µM | 250 µM |
| C=C(CNC)CNCCCCCCCCNCC(=C)CNC | 4.5 µM | 30 µM | 125 µM | 19.1 µM |  |
| c1ccc(CNCCCNCCCCCCNCCCNCc2ccccc2)cc1 | 10 µM | 25 µM | 60 µM | 5.5 µM | 85 µM |
| CNCCCNCCCCCCCNCCCNC | 3.5 µM | 11 µM | 500 µM | 6 µM | 150 µM |
| NCCCCN [PUTRESCINE] | 5100 µM | 5200 µM | 8000 µM | 4500 µM | 12000 µM |
| CC(CN)CNCCCCCCCNCC(C)CN (configuration not stated) | 3 µM | 10.5 µM | > 500 µM | 8 µM |  |
| CCCNCCCNCCCCCCCNCCCNCCC | 3.8 µM | 20.5 µM | 300 µM | 10 µM | 250 µM |
| NCCCCSCCCN |  |  | 350 µM | 1450 µM | > 15000 µM |
| c1ccc(CNCCCCNCCCCCCCCNCCCCNCc2ccccc2)cc1 | 3.4 µM | 20 µM | > 500 µM | 12 µM | 105 µM |
| NCCCNCCCC1CCC(CCCNCCCN)CC1 (configuration not stated) |  |  | 90 µM | 7.5 µM |  |
| CNC/C(=C\Cl)CNCCCCCCCNC/C(=C/Cl)CNC | 5 µM | 34.5 µM | 125 µM | 12 µM |  |
| c1ccc(CNCCCNCCCCCCCCCCNCCCNCc2ccccc2)cc1 | 3.1 µM | 26 µM | 1 µM | 33 µM | 400 µM |
| c1ccc(CNCCNCCCCCCCNCCNCc2ccccc2)cc1 | 170 µM | 316 µM | 60 µM | 600 µM | 600 µM |
| CCNCCCNCCCCCCCCNCCCNCC | 3.9 µM | 19.5 µM | 200 µM | 15 µM | 150 µM |
| CCCCNCCCNCCCCCCCCNCCCNCCCC | 4.2 µM | 40 µM | > 500 µM | 20 µM | 340 µM |
